Eleven molecules from ChEMBL document CHEMBL1154307, “Eucalmaidins A-E, (+)-oleuropeic acid derivatives from the fresh leaves of Eucalyptus maideni” (J Nat Prod, 2009) can be followed below.

One data set has as its system Human alphaherpesvirus 1. Briefly: Antiviral activity against HSV1 infected in african green monkey Vero cells assessed as inhibition of virus-induced cytopathic effect after 3 days by crystal violet staining. Format: functional. The procedure, abridged:
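Vero cells grown 24 h in 24-well plates, then infected with 30 PFU HSV-1 together with serial sample dilutions in DMEM containing 2% FBS, adjusted to pH 7.2 with NaHCO3 and Hepes. Overlay medium held 1% methylcellulose. After 3 days, cells were fixed with formalin, stained with crystal violet, and plaques counted. The concentration giving 100% plaque reduction versus untreated infected control was read from graphic plots.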

A short description of data set [1]: Cytotoxicity against african green monkey Vero cells after 3 days by MTT assay. Format: cell-based. The settings on record: chlorocebus sabaeus, read-out: MNCC. The procedure, abridged:
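Confluent Vero monolayers were exposed in triplicate to serial sample dilutions in DMEM with 2% FBS (pH 7.2) for 3 days. MTT was then added for 4 h and the formazan dissolved in DMSO. OD was read at 540 and 630 nm against untreated control. The maximal noncytotoxic concentration was taken as the highest concentration showing no cytotoxic effect.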
On the technique in general: Tetrazolium dyes change colour on reduction, which living cells bring about.

Active and inactive are the calls of the source. No cut-off for these calls is given here.

On to `COc1cc([C@@H]2c3cc(O)c(OC)cc3C[C@H](CO)[C@H]2CO[C@@H]2O[C@H](CO)[C@@H](O)[C@H](O)[C@H]2O)ccc1O`, for which the inhibition entry in the data set with Human alphaherpesvirus 1 was “inactive”. The MNTC at 72 h in data set [1] came to 380 µM. In the same order, the values of `CC(C)(O)C1CC=C(C(=O)O)CC1` (racemic) are “inactive” and greater than 1090 µM. As to `Nc1nc2c(ncn2COCCO)c(=O)[nH]1` [ACYCLOVIR], the “Concentration giving 100% plaque reduction (IC100)” value with Human alphaherpesvirus 1 is listed as 0.0043 mM. With `Cc1cc(=O)c2c(O)cc(O[C@@H]3O[C@H](COC(=O)C4=CC[C@H](C(C)(C)O)CC4)[C@@H](O)[C@H](O)[C@H]3O)cc2o1` [CYPELLOCARPA C], the inhibition result with Human alphaherpesvirus 1 was “inactive”. For the same molecule, in data set [1], the MNTC at 72 h was greater than 380 µM. On the same counts, the results for `CC(C)(O)[C@H]1CC=C(C(=O)OC[C@H]2O[C@@H](Oc3cc(C(=O)O)cc(O)c3O)[C@H](O)[C@@H](O)[C@@H]2O)CC1` [CYPELLOCARPIN A] are “inactive” and 30 µM. On the same counts, the results for `CC1(O)CC(=O)c2c(O)cc(O[C@@H]3O[C@H](COC(=O)C4=CC[C@H](C(C)(C)O)CC4)[C@@H](O)[C@H](O)[C@H]3O)cc2O1` (stereo partly specified) [CYPELLOCARPIN B] are “inactive” and 20 µM.

Regarding `CC(C)(O)[C@H]1CC=C(C(=O)OC[C@H]2O[C@@H](O)[C@H](O)[C@@H](O)[C@@H]2O)CC1` [EUCALMAIDIN A], in the data set on Human alphaherpesvirus 1, the inhibition entry is “inactive”. Moreover, in data set [1], the MNTC at 72 h is greater than 580 µM. Consider `CC(C)(O)[C@H]1CC=C(C(=O)OC[C@H]2O[C@@H](Oc3c(O)cc(C(=O)O)cc3O)[C@H](O)[C@@H](O)[C@@H]2O)CC1` [EUCALMAIDIN B], for which the inhibition entry with Human alphaherpesvirus 1 is “inactive”. Besides, the MNTC at 72 h in data set [1] was found to be 400 µM. In the same order, the values of `COc1cc(C(=O)O)cc(OC)c1O[C@@H]1O[C@H](COC(=O)C2=CC[C@H](C(C)(C)O)CC2)[C@@H](O)[C@H](O)[C@H]1O` [EUCALMAIDIN C] are “inactive” and 380 µM. As to `O=c1c(O)c(-c2ccc(O)c(O)c2)oc2cc(O)cc(O)c12` [QUERCETIN], the “Concentration giving 100% plaque reduction (IC100)” value with Human alphaherpesvirus 1 is reported as 0.33 mM. Further, in data set [1], the MNTC at 72 h was less than 20 µM. As for `C[C@@H]1O[C@@H](Oc2c(-c3ccc(O)c(O)c3)oc3cc(O)cc(O)c3c2=O)[C@H](O)[C@H](O)[C@H]1O` [QUERCITRIN], the inhibition entry with Human alphaherpesvirus 1 is “inactive”. In addition, the MNTC at 72 h in data set [1] amounted to 10 µM.
